{"data": "Results collected from several papers", "rep main protease": "Replicase polyprotein 1ab, main protease (rep, Severe acute respiratory syndrome coronavirus 2, UniProt P0DTD1)", "MAL12": "Alpha-glucosidase MAL12 (MAL12, Saccharomyces cerevisiae S288c, UniProt P53341)", "ADRA1A": "Alpha-1A adrenergic receptor (ADRA1A, Homo sapiens, UniProt P35348)"}
{"Compound": "COc1ccc(-c2cc(=O)c3c(O)cc(OC)cc3o2)cc1", "target": "rep main protease", "assay": "enzyme activity, inhibitor", "conditions": "10 µM", "endpoint": "inhibition", "value": "3.99%"}
{"Compound": "CN1C(=S)N(c2ccccc2)C(=O)/C1=C1/C(=O)N(C)c2ccc(Cl)cc21", "target": "MAL12", "assay": "enzyme activity, inhibitor, absorbance", "conditions": "25 µM", "endpoint": "inhibition", "value": "11.9%"}
{"Compound": "COc1cc(O)c2c(=O)c(OC)c(-c3ccccc3)oc2c1", "target": "rep main protease", "assay": "enzyme activity, inhibitor", "conditions": "10 µM", "endpoint": "inhibition", "value": "3.04%"}
{"Compound": "c1cncc([C@@H]2CCCN2)c1", "target": "ADRA1A", "assay": "ligand displacement", "conditions": "50 µM", "endpoint": "inhibition", "value": "-8.12%"}
{"Compound": "COc1cc(O)c2c(=O)cc(-c3ccccc3)oc2c1", "target": "rep main protease", "assay": "enzyme activity, inhibitor", "conditions": "10 µM", "endpoint": "inhibition", "value": "2.12%"}
{"Compound": "[2H]c1c([2H])c([C@]2([2H])CCCN2C(=O)C(C)(C)Oc2ccc3cn[nH]c3c2)c([2H])c([2H])c1C([2H])([2H])[2H]", "target": "Focal adhesion kinase 1 (PTK2, Homo sapiens, UniProt Q05397)", "assay": "binding, competition with immobilised ligand", "conditions": "1 µM", "endpoint": "remaining binding", "value": "75%"}
{"Compound": "CC(C)CC(=O)OC[C@H]1O[C@@](C#N)(c2ccc3c(N)ncnn23)[C@H](O)[C@@H]1O", "target": "ADRA1A", "assay": "cell-free assay", "conditions": "20 µM", "endpoint": "inhibition", "value": "3%"}
{"Compound": "O=c1c(O)c(-c2ccc(O)cc2)oc2c(O)c(O)cc(O)c12", "target": "rep main protease", "assay": "enzyme activity, inhibitor", "endpoint": "kinact", "value": "0.000152 s⁻¹"}
{"Compound": "COc1cc2cc3c4c(cc(OC)c(OC)c4c2cc1OC)CCN3C", "target": "ADRA1A", "assay": "ligand displacement, radioligand", "conditions": "10 µM", "endpoint": "inhibition", "value": "19%"}
{"Compound": "O=C(O[C@@H]1Cc2c(O)cc(O)cc2O[C@@H]1c1ccc(O)c(O)c1)c1cc(O)c(O)c(O)c1", "target": "rep main protease", "assay": "enzyme activity, inhibitor", "endpoint": "kinact/KI", "value": "9.76 M⁻¹ s⁻¹"}
{"Compound": "CN1CCC[C@H]1c1cccnc1", "target": "ADRA1A", "assay": "ligand displacement", "conditions": "50 µM", "endpoint": "inhibition", "value": "-6.17%"}
{"Compound": "CN1C(=O)/C(=N\\Nc2ncc(-c3cc4ccccc4oc3=O)s2)c2cc(Cl)ccc21", "target": "MAL12", "assay": "enzyme activity, inhibitor, absorbance", "conditions": "25 µM", "endpoint": "inhibition", "value": "17.4%"}
{"Compound": "O=C(O)c1cc(O)c(O)c(O)c1", "target": "rep main protease", "assay": "enzyme activity, inhibitor", "endpoint": "kinact", "value": "0.00079 s⁻¹"}
{"Compound": "CCc1ccc(N2C(=O)/C(=C3/C(=O)N(C)c4ccc(Cl)cc43)NC2=S)cc1", "target": "MAL12", "assay": "enzyme activity, inhibitor, absorbance", "conditions": "200 µM", "endpoint": "inhibition", "value": "62.1%"}
{"Compound": "COc1cc2c(cc1OC)-c1c(OC)c(OC)cc3c1[C@H](C2)N(C)CC3", "target": "ADRA1A", "assay": "ligand displacement, radioligand", "conditions": "10 µM", "endpoint": "inhibition", "value": "82%"}
